ChEMBL document CHEMBL5523695, “Discovery of small molecule benzothiazole and indole derivatives tackling tau 2N4R and α-synuclein fibrils” (Bioorg Med Chem, 2024)
The source made the active and inactive calls. No cut-off for these calls is given here.

Tests used:
[1] = target: Alpha-synuclein (Homo sapiens) (UniProt P37840); test: Inhibition of recombinant alpha-Synuclein (unknown origin) aggregation assessed as reduction in fluorescence intensity by measuring residual activity at 100 uM measured every 20 mins for 40 to 70 hrs by Thioflavin T based fluorescence analysis relative to control; settings: time 40-70 hrs
Method in brief: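 Recombinant α-syn (2 μM final) in 10 mM PBS pH 7.4 with 0.5 mM SDS and 300 mM NaCl. Compound at 100 μM final, ThT 20 μM, one borosilicate bead per well. Read at 37 °C every 20 min after 10 s shaking, ex 440/em 485 nm, for 40–70 h. Background was ThT plus 0.25 % DMSO without protein. Plateau fluorescence expressed as % of control, triplicates, mean ± SEM.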

[2] = target: Alpha-synuclein (Homo sapiens) (UniProt P37840); test: Inhibition of recombinant alpha-Synuclein (unknown origin) aggregation assessed as reduction in oligomer formation at compound-protein ratio of 1:0.6 incubated for 10 mins in presence of 53W light exposure for 1 sec by PICUP assay
Method in brief: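 α-Syn (60 μM) in 10 mM phosphate buffer was cross-linked with Ru(bpy)3 (300 μM) and ammonium persulfate (6 mM), compound at 50, 100 or 200 μM. Light from a 53 W incandescent bulb for 1 s. Laemmli/2-mercaptoethanol added, then 95 °C for 10 min. Samples run on 16 % SDS-PAGE with Coomassie stain; oligomer bands at 35–40 kDa assessed. Controls lacked light or Ru(bpy)3.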

[3] = target: T1, Microtubule-associated protein tau (Homo sapiens, UniProt P10636); test: Inhibition of unfolded tau 2N4R (unknown origin) aggregation expressed in Escherichia coli Rosetta BL21 cells assessed as reduction in short and fine needle like fibrils at 100 uM measured after 72 hrs by TEM analysis
T1 sequence (P10636 whole entry): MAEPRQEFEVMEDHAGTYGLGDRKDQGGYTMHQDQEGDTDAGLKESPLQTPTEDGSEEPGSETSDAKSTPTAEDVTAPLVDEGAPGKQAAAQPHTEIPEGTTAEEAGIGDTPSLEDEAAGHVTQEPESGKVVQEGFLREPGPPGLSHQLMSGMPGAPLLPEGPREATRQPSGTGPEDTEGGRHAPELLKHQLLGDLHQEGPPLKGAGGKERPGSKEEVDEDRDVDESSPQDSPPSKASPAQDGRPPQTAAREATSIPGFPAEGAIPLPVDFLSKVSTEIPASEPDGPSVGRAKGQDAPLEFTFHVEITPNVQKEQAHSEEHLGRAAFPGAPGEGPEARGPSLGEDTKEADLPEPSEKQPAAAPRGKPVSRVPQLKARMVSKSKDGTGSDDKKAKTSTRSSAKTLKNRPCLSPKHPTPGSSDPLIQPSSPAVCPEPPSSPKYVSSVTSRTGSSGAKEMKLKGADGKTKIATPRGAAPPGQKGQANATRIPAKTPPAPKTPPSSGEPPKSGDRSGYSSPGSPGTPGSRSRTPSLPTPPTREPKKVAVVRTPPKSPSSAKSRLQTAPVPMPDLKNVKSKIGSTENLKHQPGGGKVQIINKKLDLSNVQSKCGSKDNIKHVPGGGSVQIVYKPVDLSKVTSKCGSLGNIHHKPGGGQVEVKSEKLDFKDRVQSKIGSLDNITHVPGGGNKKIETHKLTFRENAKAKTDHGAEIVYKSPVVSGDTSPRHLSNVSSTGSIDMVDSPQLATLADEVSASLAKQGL
Method in brief: (§1)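 Recombinant tau 2N4R (6 μM) incubated with compound at 100 μM, or 0.25 % DMSO, in 10 mM PBS pH 7.4 for 72 h at 37 °C. Placed on Formvar-carbon copper grids for 1 min, rinsed, and negatively stained with 1 % uranyl acetate. TEM at 40k magnification, 100 kV.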

[4] = target: T1, Microtubule-associated protein tau; test: Inhibition of unfolded tau 2N4R (unknown origin) aggregation expressed in Escherichia coli Rosetta BL21 cells assessed as reduction in formation of large dense accumulation of tau fibrils at 100 uM measured after 72 hrs by TEM analysis; method in brief: as §1
[5] = target: T1, Microtubule-associated protein tau; test: Inhibition of tau 2N4R (unknown origin) aggregation expressed in Escherichia coli Rosetta BL21 cells assessed as reduction in oligomer formation at 50 to 200 uM incubated for 10 mins in presence of 53W light exposure for 60 sec by PICUP assay; settings: dose 50-200 µM
Method in brief: (§2)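 Tau 2N4R or 0N4R, expressed in-house from a pET30a construct in E. coli Rosetta BL21 and purified by heat step plus SP cation exchange, used at 10 μM in 10 mM phosphate buffer. Compound at 50, 100 and 200 μM. Ru(bpy)3 at 300 μM and APS at 6 mM, 60 s light exposure. Samples boiled at 95 °C for 10 min in reducing Laemmli buffer, then 16 % SDS-PAGE with Coomassie.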

[6] = (§3) Cytotoxicity against human M17D cells expressing doxycyclin-inducible alpha-syn-S3K::YFP inclusion-prone fusion protein assessed as reduction in cell confluency at <20 uM treated with compound starting from 24 hrs post plating followed by doxycyclin addition at 48 hrs and measured 96 hrs post plating by Incucyte-based analysis; type: toxicity; settings: 72 h
Method in brief: (§4)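 Dox-inducible M17D-TR/αS-3K::YFP neuroblastoma cells seeded at 30,000 per well. Compound added 24 h after plating at 1.25–40 μM, with 0.1 % DMSO as vehicle. Dox at 1 μg/mL final was added at 48 h. At 96 h, Incucyte imaging gave confluence fold change vs vehicle. N = 2 independent experiments, 6–12 wells total. Mean ± SD, one-way ANOVA with Dunnett's test.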

[7] = target: T1, Microtubule-associated protein tau; test: Inhibition of human tau 0N4R aggregation expressed in Escherichia coli Rosetta BL21 cells assessed as reduction in oligomer formation at 50 to 200 uM incubated for 10 mins in presence of 53W light exposure for 60 sec by PICUP assay; settings: dose 50-200 µM; method in brief: as §2
[8] = target: Alpha-synuclein (Homo sapiens) (UniProt P37840); test: Inhibition of recombinant alpha-Synuclein (unknown origin) aggregation assessed as reduction in protein fibril formation at 100 uM measured after 68 hrs by TEM analysis
Method in brief: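 α-Syn (2 μM) samples taken from the ThT kinetic runs after about 68 h at 37 °C, compound at 100 μM, vehicle 0.25 % DMSO. Applied to Formvar-carbon copper grids for 1 min, washed, and stained with 1 % uranyl acetate for 1 min. Imaged by TEM at 40k magnification, 100 kV.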

[9] = target: T1, Microtubule-associated protein tau; test: Inhibition of unfolded tau 2N4R (unknown origin) aggregation expressed in Escherichia coli Rosetta BL21 cells assessed as reduction in protein fibril formation at 100 uM measured after 72 hrs by TEM analysis; method in brief: as §1
[10] = target: T1, Microtubule-associated protein tau; test: Inhibition of unfolded tau 2N4R (unknown origin) aggregation expressed in Escherichia coli Rosetta BL21 cells assessed as appearance of rounded structures at 100 uM measured after 72 hrs by TEM analysis; method in brief: as §1
[11] = as §3, with “20 to 40” for “<20”; type: toxicity; settings: 72 h, dose 20-40 µM; method in brief: as §4
[12] = target: Alpha-synuclein (Homo sapiens) (UniProt P37840); test: as §3, with “Inhibition of alpha-syn inclusion formation in” for “Cytotoxicity against”, “inclusions” for “cell confluency at <20 uM”; type: cell-based; settings: time 72.0 hrs
Method in brief: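 M17D-TR/αS-3K::YFP cells seeded at 30,000 per well and dosed 24 h post-plating at 1.25–40 μM (vehicle 0.1 % DMSO). Transgene induced at 48 h with dox at 1 μg/mL final. At 96 h, Incucyte analysis of punctate YFP inclusions, expressed as fold change vs DMSO. Two independent experiments, 6–12 wells total, mean ± SD, Dunnett's post-hoc test.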

[13] = target: Alpha-synuclein (Homo sapiens) (UniProt P37840); test: Inhibition of recombinant alpha-Synuclein (unknown origin) aggregation assessed as reduction in fluorescence intensity measured every 20 mins for 40 to 70 hrs by Thioflavin T based fluorescence analysis; settings: dose 3.125-25 µM, time 40-70 hrs

| SMILES | Activity [1] [%] | also measured |
| --- | --- | --- |
| COc1cccc2sc(NS(=O)(=O)c3ccccc3C)nc12 | 32.7 | – |
| O=[N+]([O-])c1ccc(S(=O)(=O)Nc2ccc3cc[nH]c3c2)cc1 | 63.5 | – |
| COc1cccc2sc(NS(=O)(=O)c3cccs3)nc12 | 41.6 | – |
| COc1cccc2sc(NC(=O)c3cccs3)nc12 | 86.6 | – |
| COc1cccc2sc(NC(=O)c3cccc(C(F)(F)F)c3)nc12 | 84.7 | – |
| COc1cccc2sc(NC(=O)c3ccc(Br)cc3)nc12 | > 200 | – |
| COc1cccc2sc(NC(=O)Nc3ccc(I)cc3)nc12 | 141 | – |
| COc1cccc2sc(NC(=O)c3ccc(Cl)cc3)nc12 | 116 | – |
| COc1cccc2sc(NC(=O)Nc3ccc(Br)cc3)nc12 | 170 | – |
| COc1cccc2sc(NC(=O)Nc3ccc(C(F)(F)F)cc3)nc12 | 94.8 | – |
| COc1cccc2sc(NC(=O)c3cccc([N+](=O)[O-])c3)nc12 | 48.1 | – |
| COc1cccc2sc(NC(=O)Nc3ccccc3F)nc12 | > 200 | – |
| O=S(=O)(Nc1ccc2[nH]ccc2c1)c1ccccc1I | 59.7 | – |
| COc1cccc2sc(NC(=O)Nc3ccc(F)cc3)nc12 | 145 | – |
| COc1cccc2sc(NS(=O)(=O)c3ccc(F)cc3)nc12 | 70.4 | – |
| COc1cccc2sc(NC(=O)c3ccccc3Cl)nc12 | 262 | – |
| COc1cccc2sc(NC(=O)c3cc(Cl)cc(Cl)c3)nc12 | 95.4 | – |
| COc1cccc2sc(NS(=O)(=O)c3ccccc3Cl)nc12 | 19.3 | – |
| COc1cccc2sc(NC(=O)Nc3cccs3)nc12 | 41.6 | – |
| COc1ccccc1NC(=O)Nc1nc2c(OC)cccc2s1 | 199 | – |
| COc1cccc2sc(NC(=O)Nc3ccc(C#N)cc3)nc12 | > 200 | – |
| COc1cccc2sc(NC(=O)c3ccc(F)cc3)nc12 | 103 | – |
| COc1cccc2sc(NC(=O)Nc3cc(Cl)cc(Cl)c3)nc12 | > 200 | – |

| SMILES | Activity [1] [%] | also measured |
| --- | --- | --- |
| COc1cccc2sc(NS(=O)(=O)c3cccc([N+](=O)[O-])c3)nc12 | 40.1 | – |
| COc1cccc2sc(NC(=O)Nc3ccc(F)cc3F)nc12 | 184 | – |
| COc1cccc2sc(NS(=O)(=O)c3ccccc3[N+](=O)[O-])nc12 | 41 | – |
| COc1cccc2sc(NC(=O)Nc3cccc(C(F)(F)F)c3)nc12 | > 200 | – |
| O=[N+]([O-])c1ccc(S(=O)(=O)Nc2ccc3[nH]ccc3c2)cc1 | 97.6 | – |
| COc1cccc2sc(NC(=O)Nc3ccccc3C)nc12 | 148 | – |
| COc1cccc2sc(NS(=O)(=O)c3ccccc3F)nc12 | 64.9 | – |
| COc1cccc2sc(NC(=O)Nc3cccc([N+](=O)[O-])c3)nc12 | 78.1 | – |
| COc1cccc2sc(NC(=O)c3ccc(I)cc3)nc12 | > 200 | – |
| COc1cccc2sc(NS(=O)(=O)c3cccc(C(F)(F)F)c3)nc12 | 56 | – |
| COc1cccc2sc(NC(=O)c3ccc([N+](=O)[O-])cc3)nc12 | 45.4 | – |
| COc1ccccc1S(=O)(=O)Nc1nc2c(OC)cccc2s1 | 79.3 | – |
| COc1cccc2sc(NC(=O)c3ccccc3[N+](=O)[O-])nc12 | 102 | – |
| COc1cccc2sc(NC(=O)Nc3ccccc3)nc12 | 130 | – |
| COc1cccc2sc(NS(=O)(=O)c3cc(Cl)cc(Cl)c3)nc12 | 39.3 | – |
| COc1cccc2sc(NS(=O)(=O)c3ccc(I)cc3)nc12 | 42.8 | – |
| COc1cccc2sc(NS(=O)(=O)c3ccc(Cl)cc3)nc12 | 40.3 | – |
| COc1cccc2sc(NS(=O)(=O)c3ccc([N+](=O)[O-])cc3)nc12 | 9.5 | inhibition [2]: inactive |
| COc1cccc2sc(NC(=O)Nc3ccccc3I)nc12 | 125 | – |
| O=C(Nc1ccccc1I)Nc1cccc2[nH]ccc12 | 38.3 | – |
| O=C(Nc1ccc2[nH]ccc2c1)Nc1ccccc1I | 40.3 | – |
| COc1cccc2sc(NS(=O)(=O)c3ccccc3)nc12 | 74.6 | – |
| COc1cccc2sc(NS(=O)(=O)c3ccc(F)cc3F)nc12 | 87.9 | – |

| SMILES | Activity [1] [%] | also measured |
| --- | --- | --- |
| COc1cccc2sc(NC(=O)Nc3ccccc3[N+](=O)[O-])nc12 | 64.4 | – |
| O=C(Nc1ccc([N+](=O)[O-])cc1)Nc1ccc2[nH]ccc2c1 | 2.9 | inhibition [3]: Active; inhibition [4]: Active; inhibition [5]: inactive; Activity [6]: Non-Toxic; inhibition [7]: inactive; inhibition [8]: Active; inhibition [9]: Active; inhibition [10]: Active; Activity [11]: Toxic; inhibition [12]: Active |
| O=S(=O)(Nc1cccc2[nH]ccc12)c1ccccc1I | 74.8 | – |
| COc1cccc2sc(NS(=O)(=O)c3ccc(C(F)(F)F)cc3)nc12 | 53.8 | – |
| COc1cccc2sc(NS(=O)(=O)c3ccc(C#N)cc3)nc12 | 46.1 | – |
| COc1cccc2sc(NC(=O)Nc3ccc([N+](=O)[O-])cc3)nc12 | 79 | – |
| COc1ccccc1C(=O)Nc1nc2c(OC)cccc2s1 | 182 | – |
| O=S(=O)(Nc1ccc2cc[nH]c2c1)c1ccccc1I | 104 | – |
| COc1cccc2sc(NC(=O)c3ccc(F)cc3F)nc12 | 128 | – |
| COc1cccc2sc(NC(=O)c3ccccc3C)nc12 | 137 | – |
| COc1cccc2sc(NC(=O)c3ccccc3F)nc12 | 98.7 | – |
| COc1cccc2sc(NC(=O)c3ccccc3I)nc12 | 137 | – |
| COc1cccc2sc(NC(=O)c3ccc(C(F)(F)F)cc3)nc12 | 116 | – |
| O=[N+]([O-])c1ccc(S(=O)(=O)Nc2cccc3[nH]ccc23)cc1 | 83.9 | – |
| COc1cccc2sc(NC(=O)Nc3ccc(Cl)cc3)nc12 | 173 | – |
| COc1cccc2sc(NS(=O)(=O)c3ccc(Br)cc3)nc12 | 43.1 | – |
| COc1cccc2sc(NS(=O)(=O)c3ccccc3I)nc12 | 5.8 | inhibition [2]: inactive |
| O=C(Nc1ccc2cc[nH]c2c1)Nc1ccccc1I | 83.4 | – |
| COc1cccc2sc(NC(=O)c3ccccc3)nc12 | 107 | – |
| COc1cccc2sc(NC(=O)c3ccc(C#N)cc3)nc12 | 128 | – |
| O=C(Nc1ccc([N+](=O)[O-])cc1)Nc1cccc2[nH]ccc12 | 4 | inhibition [3]: Active; inhibition [4]: Active; inhibition [5]: inactive; inhibition [13]: Dose-Dependent Effect; Activity [6]: Non-Toxic; inhibition [7]: inactive; inhibition [8]: Active; inhibition [9]: Active; inhibition [10]: Active; Activity [11]: Toxic; inhibition [12]: Active; inhibition [2]: Active |
